Data as given in ChEMBL document CHEMBL1144515, “Synthesis, in vitro evaluation, and SAR studies of a potential antichagasic 1H-pyrazolo[3,4-b]pyridine series” (Bioorg Med Chem, 2007).
Values after ≈ are worked out from the molar mass of the structure shown.

Test system: Trypanosoma cruzi
Test: Antiparasitic activity against Trypanosoma cruzei Y blood stream trypomastigotes
Type: functional, organism-based
Summary of the method: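 Mouse infected blood diluted with healthy mouse blood and fetal bovine serum to about 106 trypomastigotes/mL; compounds from DMSO stocks added at final 10, 100, 250, 500 and 1000 µg/mL. Incubated 4 °C, 24 h with constant shaking; untreated and crystal violet-treated controls; triplicate. Trypomastigotes counted, % lysis versus untreated; IC50 taken as 50% activity concentration.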

| SMILES | IC50 [µg/mL] |
| --- | --- |
| Cc1nn(-c2ccccc2)c2nc(-c3ccc([N+](=O)[O-])cc3)cc(C(=O)NN)c12 | 533 (≈ 1370 µM) |
| COc1ccc(-c2cc(C(=O)N/N=C\c3ccc(O)cc3)c3c(C)nn(-c4ccccc4)c3n2)cc1 | 332 (≈ 694 µM) |
| Cc1nn(-c2ccccc2)c2nc(-c3ccc(Cl)cc3)cc(C(=O)N/N=C\c3ccc([N+](=O)[O-])cc3)c12 | 108 (≈ 212 µM) |
| Cc1nn(-c2ccccc2)c2nc(-c3ccccc3)cc(C(=O)NN)c12 | 782 (≈ 2280 µM) |
| Cc1nn(-c2ccccc2)c2nc(-c3ccc(Cl)cc3)cc(C(=O)NN)c12 | 211 (≈ 558 µM) |
| Cc1nn(-c2ccccc2)c2nc(-c3ccc(C#N)cc3)cc(C(=O)NN)c12 | 341 (≈ 926 µM) |
| COc1ccc(-c2cc(C(=O)N/N=C\c3ccc([N+](=O)[O-])cc3)c3c(C)nn(-c4ccccc4)c3n2)cc1 | > 1500 |
| Cc1nn(-c2ccccc2)c2nc(-c3ccc(C#N)cc3)cc(C(=O)N/N=C\c3ccc(F)cc3)c12 | 378 (≈ 797 µM) |
| CCOc1ccc(-c2cc(C(=O)N/N=C\c3ccc(F)cc3)c3c(C)nn(-c4ccccc4)c3n2)cc1 | 39.3 (≈ 79.6 µM) |
| Cc1nn(-c2ccccc2)c2nc(-c3ccccc3)cc(C(=O)N/N=C\c3ccc(O)cc3)c12 | 1.9 (≈ 4.25 µM) |
| Cc1nn(-c2ccccc2)c2nc(-c3ccccc3)cc(C(=O)N/N=C\c3ccc(F)cc3)c12 | 88.9 (≈ 198 µM) |
| CCOc1ccc(-c2cc(C(=O)N/N=C\c3ccc(O)cc3)c3c(C)nn(-c4ccccc4)c3n2)cc1 | 170 (≈ 345 µM) |
| CCOc1ccc(-c2cc(C(=O)N/N=C\c3ccc([N+](=O)[O-])cc3)c3c(C)nn(-c4ccccc4)c3n2)cc1 | 1180 (≈ 2260 µM) |
| CCOc1ccc(-c2cc(C(=O)NN)c3c(C)nn(-c4ccccc4)c3n2)cc1 | 439 (≈ 1130 µM) |
| Cc1nn(-c2ccccc2)c2nc(-c3ccc(Cl)cc3)cc(C(=O)N/N=C\c3ccc(O)cc3)c12 | 71.8 (≈ 149 µM) |
| Cc1nn(-c2ccccc2)c2nc(-c3ccc(C#N)cc3)cc(C(=O)N/N=C\c3ccc([N+](=O)[O-])cc3)c12 | 37.3 (≈ 74.4 µM) |
| COc1ccc(-c2cc(C(=O)NN)c3c(C)nn(-c4ccccc4)c3n2)cc1 | 781 (≈ 2090 µM) |
| Cc1nn(-c2ccccc2)c2nc(-c3ccc(Cl)cc3)cc(C(=O)N/N=C\c3ccc(F)cc3)c12 | 197 (≈ 407 µM) |
| Cc1nn(-c2ccccc2)c2nc(-c3ccc(C#N)cc3)cc(C(=O)N/N=C\c3ccc(O)cc3)c12 | 260 (≈ 551 µM) |
| COc1ccc(-c2cc(C(=O)N/N=C\c3ccc(F)cc3)c3c(C)nn(-c4ccccc4)c3n2)cc1 | 1460 (≈ 3050 µM) |
| Cc1nn(-c2ccccc2)c2nc(-c3ccccc3)cc(C(=O)N/N=C\c3ccc([N+](=O)[O-])cc3)c12 | 95.3 (≈ 200 µM) |
| Cc1nn(-c2ccccc2)c2nc(-c3ccccc3)cc(C(=O)N/N=C\c3ccccc3)c12 | 205 (≈ 476 µM) |
